Consider 1 molecule from ChEMBL document CHEMBL5661985, “In silico design of novel probes for the atypical opioid receptor MRGPRX2” (Nat Chem Biol, 2017).

Molecules are shown by their SMILES. pEC50, pIC50, pKd: −log10 of the molar value. Calls of active or inactive are those of the source. No cut-off for these calls is given here.

For experiment [1], the target named is T1, Mas-related G-protein coupled receptor member X2 (Homo sapiens) (UniProt Q96LB1).
T1 sequence (whole entry): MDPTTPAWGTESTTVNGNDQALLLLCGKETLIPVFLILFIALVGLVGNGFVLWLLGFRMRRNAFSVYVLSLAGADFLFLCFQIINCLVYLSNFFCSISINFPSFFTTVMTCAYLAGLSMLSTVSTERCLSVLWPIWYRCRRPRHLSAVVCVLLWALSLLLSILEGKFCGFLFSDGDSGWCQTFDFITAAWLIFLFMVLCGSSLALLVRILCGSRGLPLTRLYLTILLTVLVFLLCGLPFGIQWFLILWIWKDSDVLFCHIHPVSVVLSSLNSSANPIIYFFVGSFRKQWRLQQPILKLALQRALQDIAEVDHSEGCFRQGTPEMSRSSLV
Put plainly: Agonist activity at MRGPRX2 (unknown origin) expressed in HTLA cells assessed as induction of beta-arrestin 2 recruitment <10 uM incubated for 18 to 24 hrs by PRESTO-Tango assay. The format is functional, cell-based. Particulars: filed as agonist, time 18-24 hrs. The method in brief: (§1)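 β-arrestin2 recruitment by PRESTO-Tango: HTLA cells transiently transfected (calcium phosphate) with codon-optimized MRGPRX2-Tango (WT or point mutant) or MRGPRB2-Tango, plated next day 20,000 cells/well on poly-L-lysine; drug in HBSS/20 mM HEPES/0.3% BSA pH 7.4 for 18–24 h; Bright-Glo luminescence (RLU); curves n=3 in triplicate, mutants n=4 in triplicate.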
(In general: Activated receptors often draw arrestin, which recruitment assays turn into a signal.)

Experiment [2] has as its target T2, Mas-related G-protein coupled receptor member X2 (Homo sapiens, UniProt Q96LB1).
T2 sequence (Q96LB1 whole entry): T1 sequence (whole entry)
Put plainly: Agonist activity at MRGPRX2 (unknown origin) expressed in HTLA cells assessed as induction of beta-arrestin 2 recruitment incubated for 18 to 24 hrs by PRESTO-Tango assay. The format is functional, cell-based. Particulars: read-out: EC50.

Experiment [3] deals with T1, Mas-related G-protein coupled receptor member X2 (Homo sapiens). Put plainly: Agonist activity at MRGPRX2 (unknown origin) expressed in HTLA cells assessed as induction of beta-arrestin 2 recruitment at 10 uM incubated for 18 to 24 hrs by PRESTO-Tango assay. The format is functional, cell-based. The following applies: filed as agonist, time 18-24 hrs. The method in brief:
as §1

The target of experiment [4] is T3, Tyrosine-protein kinase BTK (Homo sapiens, UniProt Q06187). Put plainly: Inhibition of BTK (unknown origin) by Kinome scan method.
Experiment [5] deals with T3, Tyrosine-protein kinase BTK. Nature of the experiment: Binding affinity to BTK (unknown origin) assessed dissociation constant by Kinome scan method.
Experiment [6] has as its target T4, Mitogen-activated protein kinase 10 (Homo sapiens, UniProt P53779). Nature of the experiment: Binding affinity to JNK3 (unknown origin) assessed dissociation constant by Kinome scan method.
The target in experiment [7] is T1, Mas-related G-protein coupled receptor member X2 (Homo sapiens). Nature of the experiment: Agonist activity at N-terminal Flag-tagged human MRGPRX2 receptor expressed in tetracycline-induced FLP-IN/T-REX 293 cells assessed as increase in intracellular calcium release < 10 uM by FLIPR assay. It is filed as functional, cell-based. Particulars: filed as agonist. The method, boiled down:
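FLIPR calcium: FLP-IN/T-REX HEK-293-T stable line with N-terminal FLAG codon-optimized receptor, induced 24 h with 1 μg/mL tetracycline in 1% dialyzed FBS (uninduced cells as control); FLIPR calcium dye plus 2.5 mM probenecid 1 h 37°C; 10 s baseline, then drug in HBSS/20 mM HEPES/probenecid pH 7.4, 16-point curve 10 μM to 0.003 nM; fluorescence 120 s; fold over basal, n=3 triplicate.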

Experiment [8] concerns the target T5, Mitogen-activated protein kinase 8 (Homo sapiens, UniProt P45983). Put plainly: Inhibition of JNK1 (unknown origin) by Kinome scan method.
Experiment [9] deals with T4, Mitogen-activated protein kinase 10. Put plainly: Inhibition of JNK3 (unknown origin) by Kinome scan method.
The target of experiment [10] is T1, Mas-related G-protein coupled receptor member X2 (Homo sapiens). Put plainly: Agonist activity at MRGPRX2 receptor in human LAD2 cells assessed as increase in intracellular calcium release by FLIPR assay. It is filed as functional, cell-based. The following applies: filed as agonist. The method, boiled down:
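LAD2 human mast cells seeded 50,000/well in Tyrode's buffer with calcium dye, 1 h before drug; 10 s baseline, drug added, fluorescence followed 120 s; expressed as fold calcium release over baseline; n=3 in triplicate.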
(A change in cytosolic calcium serves as a functional read-out for many receptors and channels.)

Experiment [11] concerns the target T5, Mitogen-activated protein kinase 8. Nature of the experiment: Binding affinity to JNK1 (unknown origin) assessed dissociation constant by Kinome scan method.

T4 sequence (P53779 whole entry): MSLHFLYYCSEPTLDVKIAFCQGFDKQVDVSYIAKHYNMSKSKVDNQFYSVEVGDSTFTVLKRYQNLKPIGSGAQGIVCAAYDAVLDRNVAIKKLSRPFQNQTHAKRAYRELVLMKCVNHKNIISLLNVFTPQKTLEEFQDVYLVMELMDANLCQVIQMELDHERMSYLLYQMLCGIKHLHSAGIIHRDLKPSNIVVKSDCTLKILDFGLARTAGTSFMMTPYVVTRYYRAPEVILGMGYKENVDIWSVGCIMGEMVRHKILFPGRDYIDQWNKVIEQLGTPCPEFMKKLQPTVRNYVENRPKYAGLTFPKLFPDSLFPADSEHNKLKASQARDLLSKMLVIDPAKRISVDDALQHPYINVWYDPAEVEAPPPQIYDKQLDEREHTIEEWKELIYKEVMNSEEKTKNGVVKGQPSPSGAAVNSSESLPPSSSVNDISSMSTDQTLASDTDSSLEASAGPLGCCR
T5 sequence (P45983 whole entry): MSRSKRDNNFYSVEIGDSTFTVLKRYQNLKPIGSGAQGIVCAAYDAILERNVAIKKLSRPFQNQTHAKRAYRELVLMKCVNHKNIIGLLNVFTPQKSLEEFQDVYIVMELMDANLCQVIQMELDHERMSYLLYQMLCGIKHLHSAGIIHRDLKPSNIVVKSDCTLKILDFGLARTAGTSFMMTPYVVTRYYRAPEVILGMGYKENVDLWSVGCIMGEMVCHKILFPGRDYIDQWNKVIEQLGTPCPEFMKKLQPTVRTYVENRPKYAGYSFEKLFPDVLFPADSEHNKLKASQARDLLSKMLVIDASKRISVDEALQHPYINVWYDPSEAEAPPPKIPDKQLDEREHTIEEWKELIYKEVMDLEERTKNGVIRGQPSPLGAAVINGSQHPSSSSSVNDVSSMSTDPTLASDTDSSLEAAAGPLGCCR
T3 sequence (Q06187 whole entry): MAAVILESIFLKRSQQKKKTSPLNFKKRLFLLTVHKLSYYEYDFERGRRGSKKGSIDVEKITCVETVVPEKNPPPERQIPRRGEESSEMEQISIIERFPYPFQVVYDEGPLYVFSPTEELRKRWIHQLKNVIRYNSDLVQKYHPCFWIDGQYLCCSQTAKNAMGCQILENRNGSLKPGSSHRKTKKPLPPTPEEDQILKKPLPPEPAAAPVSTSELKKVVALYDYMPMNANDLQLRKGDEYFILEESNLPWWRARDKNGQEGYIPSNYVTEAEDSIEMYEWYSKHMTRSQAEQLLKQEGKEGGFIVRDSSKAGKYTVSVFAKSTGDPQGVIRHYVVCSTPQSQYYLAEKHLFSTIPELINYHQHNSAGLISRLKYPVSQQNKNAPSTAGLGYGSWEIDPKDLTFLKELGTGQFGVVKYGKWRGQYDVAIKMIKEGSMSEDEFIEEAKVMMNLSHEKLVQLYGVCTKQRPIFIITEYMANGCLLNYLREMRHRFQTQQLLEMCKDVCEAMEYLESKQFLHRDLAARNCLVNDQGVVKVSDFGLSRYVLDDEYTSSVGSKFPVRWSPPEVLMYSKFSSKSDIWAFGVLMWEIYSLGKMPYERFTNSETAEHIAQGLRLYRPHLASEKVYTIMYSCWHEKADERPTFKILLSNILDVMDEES

The term pEC50 denotes the negative decadic logarithm of the EC50, by convention in mol/L. As usually defined, the pIC50 is the IC50 on a negative log10 scale, so that one unit is a factor of ten. Higher therefore signals a low IC50. The pKd is −log10 of the Kd, conventionally taken in molar units. Lower therefore signals a large Kd. In the case of `Cc1cc2nc(-c3ccccc3)cc(N3CCC(N(C)C)C3)n2n1` (stereo unspecified), the outcome in [1], in experiment [3], in experiment [7] and in experiment [10] was Active. The pEC50 in [2] was 5.52. In addition, the pIC50 in experiment [4], in experiment [8] and in experiment [9] was 4.70 throughout. For the same molecule, the pKd in [5] is 4.57; in experiment [6] it was < 4.52; in experiment [11], 4.72.
